Laboratory results published in ChEMBL document CHEMBL1128520, “Synthesis of (dialkylamino)alkyl-disubstituted pyrimido[5,6,1- de]acridines, a novel group of anticancer agents active on a multidrug resistant cell line” (J Med Chem, 1995).

Legend:
[1] = Resistance Index is the ratio of EC50 of LoVo/Dx cell line and EC50 of LoVo cell line; format: functional
LoVo [2] = test: The compound was tested in vitro for cytotoxic activity against sensitive LoVo human colon adenocarcinoma cell line; format: functional, cell-based
Method in brief: (§1)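 LoVo and doxorubicin-resistant LoVo/Dx monolayers grown in Ham's F-12 with 10% fetal calf serum, penicillin/streptomycin, L-glutamine and MEM vitamins, 37 °C, 5% CO2. Log-phase cells seeded at 0.02×10^6 cells/mL. Exposure 72 h. Growth measured by cellular protein content. EC50 is the concentration giving 50% growth inhibition. At least five runs, mean ± SEM.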

L1210 = test: The compound was tested in vitro for cytotoxic activity against L1210 Murine leukemia cell line; format: functional, cell-based; conditions: Mus musculus
Method in brief: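 Murine L1210 leukemia cells grown in suspension in RPMI 1640 with 5% fetal calf serum and penicillin/streptomycin, 37 °C, 5% CO2, passaged every 2–3 days. Log-phase cells seeded at 0.05×10^6 cells/mL. Exposure 48 h. Growth read by cellular protein content. EC50 is the concentration giving 50% growth inhibition. At least five runs, mean ± SEM.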

LoVo [3] = test: The compound was tested in vitro for cytotoxic activity against Doxorubicin resistant LoVo/Dx human colon adenocarcinoma cell line; format: functional, cell-based; method in brief: as §1
Mus musculus [4] = species: Mus musculus; test: The compound was tested for toxicity (number of toxic deaths/total number of mice 7 days after the day 5 injection); 6/6; format: organism-based; conditions: in vivo, 168 h
Mus musculus [5] = test: The compound was tested for anti tumor activity against P388 Murine Leukemia (%T/C = ratio of survival time of the treated to the control mice) at 0.78 mg/kg; format: functional
Method in brief: (§2)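 P388 leukemia cells, 10^6 per mouse, given ip on day 0 to (BALB/c × DBA/2) F1 hybrid mice; line kept by ip passage in DBA/2 mice. Groups of 6 treated and 12 control mice. %T/C = mean survival time of treated / control × 100; ≥125 taken as significant.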

Mus musculus [6] = species: Mus musculus; test: The compound was tested for toxicity (number of toxic deaths/total number of mice 7 days after the day 5 injection); 0/6; format: organism-based; conditions: in vivo, 168 h
Mus musculus [7] = test: The compound was tested for anti tumor activity against P388 Murine Leukemia (%T/C = ratio of survival time of the treated to the control mice) at 3.12 mg/kg; format: functional; method in brief: as §2
Mus musculus [8] = test: The compound was tested for anti tumor activity against P388 Murine Leukemia (%T/C = ratio of survival time of the treated to the control mice) at 1.56 mg/kg; format: functional; method in brief: as §2
Mus musculus [9] = test: The compound was tested for anti tumor activity against P388 Murine Leukemia (%T/C = ratio of survival time of the treated to the control mice) at 0.19 mg/kg; format: functional; method in brief: as §2
Mus musculus [10] = test: The compound was tested for anti tumor activity against P388 Murine Leukemia (%T/C = ratio of survival time of the treated to the control mice) at 0.39 mg/kg; format: functional; method in brief: as §2
Mus musculus [11] = species: Mus musculus; test: The compound was tested for toxicity (number of toxic deaths/total number of mice 7 days after the day 5 injection); 1/6; format: organism-based; conditions: in vivo, 168 h

Compound	Resistance index [1]	EC50 (LoVo [2]) [nM]	EC50 (L1210) [nM]	EC50 (LoVo [3]) [nM]	Toxicity (Mus musculus [4])	T/C (Mus musculus [5]) [%]	Toxicity (Mus musculus [6])	T/C (Mus musculus [7]) [%]	T/C (Mus musculus [8]) [%]	T/C (Mus musculus [9]) [%]	T/C (Mus musculus [10]) [%]	Toxicity (Mus musculus [11])
CN(C)CCCNc1ccc2c(=O)n(CCN(C)C)c(=O)n3c4ccccc4c(=O)c1c23.Cl	0.8	190	63	160	–	–	–	–	–	–	–	–
CN(C)CCNc1ccc2c(=O)n(CCN(C)C)c(=O)n3c4ccccc4c(=O)c1c23.Cl	–	–	2.2	–	6	222	0	70	100	166	222	1
CN(C)CCn1c(=O)c2ccc(NCCNCCO)c3c(=O)c4ccccc4n(c1=O)c23.Cl	7.7	30	4.5	230	6	233	0	70	167	189	244	–
Cl.O=C1c2ccccc2C(=O)c2c(NCCNCCO)ccc(NCCNCCO)c21	57.5	640	350	36800	–	–	–	–	–	–	–	–
CN(C)CCn1c(=O)c2ccc(Cl)c3c(=O)c4ccccc4n(c1=O)c23.Cl	1.2	1200	500	1400	–	–	–	–	–	–	–	–
CCN(CC)CCNc1ccc2c(=O)n(CCN(C)C)c(=O)n3c4ccccc4c(=O)c1c23.Cl	1.9	52	52	100	–	–	–	–	–	–	–	–
CN(C)CCn1c(=O)c2ccc(NCCN3CCNCC3)c3c(=O)c4ccccc4n(c1=O)c23.Cl	1.2	850	210	1000	–	–	–	–	–	–	–	–
